Experimental data collected from several papers.
Lines come from different studies, so protocols differ.
EGFR G719C: Epidermal growth factor receptor (EGFR, Homo sapiens, UniProt P00533, G719C)
EGFR: Epidermal growth factor receptor (EGFR, Homo sapiens, UniProt P00533)
EGFR del752-759: Epidermal growth factor receptor (EGFR, Homo sapiens, UniProt P00533, del752-759)
EGFR G719S: Epidermal growth factor receptor (EGFR, Homo sapiens, UniProt P00533, G719S)
EGFR T790M: Epidermal growth factor receptor (EGFR, Homo sapiens, UniProt P00533, T790M)
EGFR L858R: Epidermal growth factor receptor (EGFR, Homo sapiens, UniProt P00533, L858R)
EGFR del747-750/T751S: Epidermal growth factor receptor (EGFR, Homo sapiens, UniProt P00533, del747-750/T751S)
EGFR del747-752/P753S: Epidermal growth factor receptor (EGFR, Homo sapiens, UniProt P00533, del747-752/P753S)
EGFR L861Q: Epidermal growth factor receptor (EGFR, Homo sapiens, UniProt P00533, L861Q)

Nc1ncc2c(n1)-c1c([nH]c3ccc(C#CC4CC4)cc13)CCCC2 — remaining binding (EGFR G719C; binding; competition with immobilised ligand; 1 µM): 91%
CN1CCN(c2ccc(Nc3nccc(-c4cccc([N+](=O)[O-])c4)n3)cc2C(F)(F)F)CC1 — remaining binding (Epidermal growth factor receptor (EGFR, Homo sapiens, UniProt P00533, L858R/T790M); binding; 10 µM): 29%
COc1cnc(Nc2cccc(S(N)(=O)=O)c2)nc1N1CCN(c2ccccc2)CC1 — remaining binding (EGFR; binding; competition with immobilised ligand; 1 µM): 100%
CN1CCN(c2ccc(Nc3nccc(-c4ccccc4)n3)cc2C(F)(F)F)CC1 — remaining binding (EGFR del752-759; binding; 10 µM): 100%
CCOC(=O)c1cc2cc(-c3cc(C(=O)NCc4ccc(C(=O)O)cc4)nn3C)ccc2[nH]1 — remaining binding (EGFR G719C; cell-free assay; competition with immobilised ligand; 0.1 µM): 100%
COc1ncc2cc3ccccc3nc2c1C#N — remaining binding (EGFR; cell-free assay; competition with immobilised ligand; 5 µM): 94%
C[C@@H]1CCN(c2nccc(-c3cnn4ncccc34)n2)C1 — remaining binding (EGFR G719S; binding; 1 µM): 74%
FC(F)(F)c1ccc2c(c1)nc(-c1cccnc1)n2C1CC1 — remaining binding (EGFR G719S; cell-free assay; competition with immobilised ligand; 1 µM): 93%
O=C(c1ccc(Nc2ncc(Cl)c(-c3cc4ccccc4s3)n2)cc1)N1CCC(N2CCCC2)CC1 — remaining binding (EGFR T790M; binding; competition with immobilised ligand; 1 µM): 58%
CN(CCCC(F)(F)F)c1nccc(-c2cnn3ncccc23)n1 — remaining binding (EGFR del752-759; binding; 1 µM): 85%
CCC(=N\O)/C(C)=C/c1ccc(F)cc1 — remaining binding (EGFR L858R; cell-free assay; competition with immobilised ligand; 1 µM): 65%
Cc1cnc(Nc2ccc(C(=O)N3CCC(N4CCCC4)CC3)cc2)nc1-c1cc2ccccc2s1 — remaining binding (EGFR del747-750/T751S; binding; competition with immobilised ligand; 1 µM): 97%
C[C@@H](c1cccc(C#N)c1)n1cc(Cl)cc(C(N)=O)c1=N — remaining binding (EGFR L858R; cell-free assay; competition with immobilised ligand; 1 µM): 100%
O=C(Nc1c[nH]nc1C(=O)NC1CCNCC1)c1cc(F)cc(F)c1 — remaining binding (EGFR T790M; binding; competition with immobilised ligand; 1 µM): 100%
O=C(c1ccc(Nc2nccc(-c3cc4ccccc4s3)n2)cc1)N1CCC(N2CCCC2)CC1 — remaining binding (EGFR del747-752/P753S; binding; competition with immobilised ligand; 1 µM): 90%
O=C(NCC1CCOCC1)c1n[nH]cc1NC(=O)c1c(F)cccc1F — remaining binding (EGFR T790M; binding; competition with immobilised ligand; 1 µM): 93%
Cc1nc(N2CC[C@@H](O)C2)ncc1-c1cc(C(F)(F)F)cc2[nH]ncc12 — remaining binding (EGFR del752-759; cell-free assay; competition with immobilised ligand; 1 µM): 99%
O=C(NCCCN1CCOCC1)c1ccc(Nc2nccc(-c3cc4ccccc4s3)n2)cc1 — remaining binding (EGFR G719C; binding; competition with immobilised ligand; 1 µM): 99%
COc1ccnn2ncc(-c3ccnc(N(C)C)n3)c12 — remaining binding (EGFR del752-759; binding; 1 µM): 86%
O=C1NC(c2ccccn2)Sc2ccccc21 (centres unmarked) — remaining binding (EGFR del747-750/T751S; cell-free assay; competition with immobilised ligand; 1 µM): 68%
COc1cnc(Nc2cccc(S(N)(=O)=O)c2)nc1N1CCN(c2ccccc2)C(=O)C1 — remaining binding (Epidermal growth factor receptor (EGFR, Homo sapiens, UniProt P00533, A750P/del747-749); binding; competition with immobilised ligand; 1 µM): 92%
F[C@@H]1CCN(c2nccc(-c3cnn4ncccc34)n2)C1 — remaining binding (EGFR G719S; binding; 1 µM): 100%
CNC(=O)[C@@H]1CC[C@@H](n2c(-c3ccc4cnccc4c3)nc3ccc(C(=O)NCc4cccc(C(N)=O)c4)cc32)C1 — remaining binding (Epidermal growth factor receptor (EGFR, Homo sapiens, UniProt P00533, del746-750); binding; competition with immobilised ligand; 1 µM): 90%
CCN1CCN(Cc2ccc(C(=O)Nc3ccc(C)c(Oc4ccc5c(c4)CC(=O)N5)c3)cc2C(F)(F)F)CC1 — remaining binding (EGFR del747-752/P753S; binding; competition with immobilised ligand; 1 µM): 100%
O=C(NCCCN1CCOCC1)c1ccc(Nc2ncc(Cl)c(-c3ccc(Cl)s3)n2)cc1 — remaining binding (EGFR del752-759; binding; competition with immobilised ligand; 1 µM): 92%
O=C(N1CCS(=O)(=O)CC1)N1C[C@H](c2ccc(OC(F)(F)F)cc2)C[C@H](c2nc(C3CC3)no2)C1 — remaining binding (EGFR L858R; cell-free assay; competition with immobilised ligand; 1 µM): 100%
CN(C)c1nccc(-c2cnn3ncccc23)n1 — remaining binding (EGFR; binding; 1 µM): 100%
Cn1nc(C(F)(F)F)cc1-c1cnc(N2CCc3cc(S(=O)(=O)Nc4c(F)cc(Cl)cc4F)cc(N4CCCC4=O)c32)nc1 — remaining binding (EGFR del747-752/P753S; cell-free assay; competition with immobilised ligand; 1 µM): 100%
CC1CCCN1c1nccc(-c2cnn3ncccc23)n1 (centres unmarked) — remaining binding (EGFR L861Q; binding; 1 µM): 100%
O=C(c1ccc(Nc2ncc(Cl)c(-c3ccc(Cl)s3)n2)cc1)N1CCC(N2CCCC2)CC1 — remaining binding (EGFR L861Q; binding; competition with immobilised ligand; 1 µM): 100%
CN(C)c1ncc(F)c(-c2cnn3ncccc23)n1 — remaining binding (EGFR G719C; binding; 1 µM): 86%
c1cncc(-c2cccc(Nc3nccc(NC4CCCCC4)n3)c2)c1 — remaining binding (EGFR del747-752/P753S; binding; competition with immobilised ligand; 10 µM): 42%
